Test results taken from ChEMBL document CHEMBL1124408, “3-aminopyridazine derivatives with atypical antidepressant, serotonergic, and dopaminergic activities” (J Med Chem, 1989).

Legend:
Assay type in all cases: functional
[1] = test system: Mus musculus; assay: Compound was tested for antidepressant activity against reserpine induced ptosis in mice after intraperitoneal administration.; value ranges from 2.2-2.4; details: ip
How it was run: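 Female CD1 mice (18-22 g) received the drug in distilled water/gum tragacanth ip at multiple doses (7-20 mice/dose), given together with reserpine (2 mg/kg iv). One hour later, palpebral ptosis (half or more of the lid closed) was scored all-or-none. Screening dose was at most 50% of the seizure threshold dose.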

[2] = test system: Mus musculus; assay: Serotonergic activity was determined by measuring the potentiation of 5-hydroxytryptophan in mice upon ip administration
How it was run: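 Drug was injected ip in distilled water/gum tragacanth to female CD1 mice (18-22 g) at multiple doses (7-20 mice/dose), 30 min before a threshold dose of L-5-HTP (200 mg/kg ip). Mice were held singly in small cages, and tremor was scored all-or-none over the 20 min after L-5-HTP.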

[3] = test system: Mus musculus; assay: Ability to modify turning behavior of mice after intraperitoneal administration; details: ip, read-out: MED
How it was run: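 Female CD1 mice (25-30 g) were lesioned by stereotaxic injection of 6-OHDA (10 μg in 1 μL saline with 1 mg/mL ascorbic acid) into the right striatum under pentobarbitone (60 mg/kg ip). Seven days later, drug in distilled water/gum tragacanth was given ip at multiple doses (7-20 mice/dose). Ipsilateral turns were counted for 2 min starting 30 min post-dose.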

`CN(C)CCCN1c2ccccc2CCc2ccccc21` [IMIPRAMINE] gave an ED50 [1] of 2.3 mg/kg, an ED50 [2] of over 30 mg/kg and a minimal effective dose [3] of over 20 mg/kg.
